Results on ten compounds are retold here after PMC7673712 (Science Advances, 2020).

For series [1], the system named is CT-26 cells. Kind of series: Cellular GSH quantitative analysis. It counts as cell-based. The following applies: 1.0 mM, 0.5 and 2 hours. Put shortly: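 CT-26 cells (RPMI 1640, 10% FBS, 37°C, 5% CO2) seeded in 24-well plates at 40,000 cells/well for 18 h. Medium replaced with serum-free medium containing test compound at various concentrations. After 0.5 or 2 h the cells were lysed and intracellular GSH was measured with a GSH/GSSG assay kit.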

Series [2] concerns CT-26 cells and MCF-7 cells. Kind of series: Cellular RNS detection, red fluorescent dye, microscopy and flow cytometry. It counts as cell-based. The conditions noted are these: after 4 hours of treatment, CT-26 and MCF-7 cells. Put shortly:
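CT-26 and MCF-7 cells (RPMI 1640, 10% FBS, 37°C, 5% CO2) grown in 24-well plates were preloaded with NO detection reagent for 2 h under normal culture conditions. The reagent was removed, and cells were exposed to test compound for 1, 2 or 4 h, with a commercial HNO donor as positive control. Cells were washed once, and red fluorescence was imaged by inverted fluorescence microscopy.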

The nature of series [3]: ITC binding of ILs to cardiolipin. The conditions noted are these: compared with [Ch][Tau] or [EMIm][APA]. The gist of the method: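 Isothermal titration calorimetry at 25°C. An aqueous solution of test compound in the syringe was titrated into aqueous 18:1 cardiolipin in the sample cell. One small injection was followed by 28 larger injections, each lasting 10 s, with 120 s between injections and stirring at 1001 rpm. The binding constant was obtained from analysis of the calorimetric data.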

Series [4] can be described thus: NO absorption by ILs, gravimetric method. It counts as physicochemical. The conditions noted are these: 30°C until full absorption. The gist of the method:
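The system was purged with N2 (60 ml/min, 30 min). NO at atmospheric pressure was then bubbled at about 20 ml/min through about 1 g of test compound held in a metal block at 30°C. Uptake was weighed at regular intervals on a balance (±0.0001 g) until absorption was complete, and expressed as mol NO per mol compound.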

Series [5] is described as follows: HNO release half-life of IL-NONOates in PBS, UV absorbance decay at 330 nm. It counts as physicochemical. The conditions noted are these: IL-NONOate formed from the IL; 37°C, pH 7.4, 0.01 M phosphate buffer (PBS).

With `[Na+].[Na+].[O-][N+]([O-])=NO` [AS, Na2N2O3], the “intracellular GSH levels” value in series [1] is reported as “restoration of GSH”. The “intracellular RNS level” value in series [2] is recorded as “failed to achieve this goal”.

As for `C[N+](C)(C)CCO.NCCC(=O)[O-]` [[Ch][APA]], the “binding constant with CL, comparison” value in series [3] was “significantly higher”. For the same compound, the Absorption capacity in series [4] is 1.70 mol NO per mol of IL. Also, in series [5], the “t1/2 (HNO release half-life)” value came to 17.68 h.

Turning to `C[N+](C)(C)CCO.NCCS(=O)(=O)[O-]` [[Ch][Tau]], the Absorption capacity in series [4] is 1.67 mol NO per mol of IL.

Consider `C1CCC2=NCCCN2CC1.NCCS(=O)(=O)O` [[DBU][Tau]], for which the Absorption capacity in series [4] was 2.79 mol NO per mol of IL.

On to `CCn1cc[n+](C)c1.NCS(=O)(=O)[O-]` [[EMIm][AMS]], for which the Absorption capacity in series [4] is 1.38 mol NO per mol of IL. Moreover, in series [5], the “t1/2 (HNO release half-life)” value came out at 5.4 h.

Turning to `CCn1cc[n+](C)c1.NCCC(=O)[O-]` [[EMIm][APA]], in series [4], the Absorption capacity is on record as 2.11 mol NO per mol of IL. Besides, in series [5], the “t1/2 (HNO release half-life)” value is 16.6 h.

For the compound `CCn1cc[n+](C)c1.NCCCS(=O)(=O)[O-]` [[EMIm][APS]], the Absorption capacity in series [4] was 2.79 mol NO per mol of IL. Also, in series [5], the “t1/2 (HNO release half-life)” value is 16 h.

`CCn1cc[n+](C)c1.NCCS(=O)(=O)[O-]` [[EMIm][Tau]]: in series [4], the Absorption capacity is listed as 2.28 mol NO per mol of IL.

As to `C[N+](C)(CCO)CCO.NCCS(=O)(=O)[O-]` [[HEMN][Tau]], the Absorption capacity in series [4] was 2.51 mol NO per mol of IL.

With `CCCCCCCCCCCCCC[P+](CCCCCC)(CCCCCC)CCCCCC.NCCS(=O)(=O)[O-]` [[P66614][Tau]], the Absorption capacity in series [4] was 3.33 mol NO per mol of IL. For the same compound, the “t1/2 (HNO release half-life)” value in series [5] was found to be 5.42 h.
